From article PMC3653324 (Translational stroke research, 2012)
Read-outs that look alike come from different tables or passages of the source.

How the values were obtained:
H4IIE cells [1] = assay: CeeTox analysis composite; assay type: cell-based, rat; settings: H4IIE cells, 24 hr
CYP3A4 = CYP3A4 (Homo sapiens, UniProt P08684); assay: Cloe Screen Cytochrome P450 Inhibition assay; assay type: in vitro ADME
H4IIE cells [2] = assay type: cell-based; settings: 24 hr
CYP2C19 = CYP2C19 (Homo sapiens, UniProt P33261); assay: Cloe Screen Cytochrome P450 Inhibition assay; assay type: in vitro ADME
CYP2C19, sequence (P33261 whole entry): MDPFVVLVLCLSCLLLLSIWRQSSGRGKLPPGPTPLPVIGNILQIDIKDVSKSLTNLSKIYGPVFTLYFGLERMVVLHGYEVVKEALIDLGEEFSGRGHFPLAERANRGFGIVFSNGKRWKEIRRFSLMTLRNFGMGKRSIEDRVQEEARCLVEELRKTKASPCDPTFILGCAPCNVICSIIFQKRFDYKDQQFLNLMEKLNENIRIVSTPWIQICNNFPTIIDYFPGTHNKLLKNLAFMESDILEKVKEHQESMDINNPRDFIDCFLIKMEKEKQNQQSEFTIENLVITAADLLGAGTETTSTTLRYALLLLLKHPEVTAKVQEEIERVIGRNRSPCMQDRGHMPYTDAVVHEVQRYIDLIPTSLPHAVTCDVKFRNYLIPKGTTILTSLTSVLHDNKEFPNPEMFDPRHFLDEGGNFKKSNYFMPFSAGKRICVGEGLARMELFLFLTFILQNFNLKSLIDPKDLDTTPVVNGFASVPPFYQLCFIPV

[3] = system: Intracellular glutathione (GSH); assay: CeeTox intracellular glutathione; settings: H4IIE cells
S. typhimurium TA989 = assay: Ames test for mutagenicity, frame-shift strain; assay type: cell-based; settings: first TA98 column; for TA98+S9: with S9, up to 10 μM; for TA98−S9: without S9, up to 10 μM
P-glycoprotein (PgP) = assay: P-glycoprotein; assay type: cell-based, rat; settings: H4IIE cells, MTT, 24 hr, single exposure concentration (20 or 50 μM), without CSA
CYP2C9 = CYP2C9 (Homo sapiens, UniProt P11712); assay: Cloe Screen Cytochrome P450 Inhibition assay; assay type: in vitro ADME
CYP2C9, sequence (P11712 whole entry): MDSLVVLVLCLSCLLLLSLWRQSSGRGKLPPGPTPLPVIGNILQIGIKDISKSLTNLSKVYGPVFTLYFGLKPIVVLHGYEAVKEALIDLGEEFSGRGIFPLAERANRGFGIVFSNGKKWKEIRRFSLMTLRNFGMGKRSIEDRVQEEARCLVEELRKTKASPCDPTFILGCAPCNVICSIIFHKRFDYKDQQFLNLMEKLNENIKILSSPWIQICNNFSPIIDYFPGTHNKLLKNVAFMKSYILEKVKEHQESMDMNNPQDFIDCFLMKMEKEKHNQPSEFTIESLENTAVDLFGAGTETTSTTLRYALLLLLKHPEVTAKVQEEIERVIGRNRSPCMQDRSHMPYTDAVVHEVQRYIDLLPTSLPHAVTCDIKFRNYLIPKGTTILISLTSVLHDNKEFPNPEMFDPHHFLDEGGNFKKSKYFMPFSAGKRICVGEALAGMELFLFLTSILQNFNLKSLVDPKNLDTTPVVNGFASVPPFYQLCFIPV

CYP2D6 = CYP2D6 (Homo sapiens, UniProt P10635); assay: Cloe Screen Cytochrome P450 Inhibition assay; assay type: in vitro ADME
CYP2D6, sequence (P10635 whole entry): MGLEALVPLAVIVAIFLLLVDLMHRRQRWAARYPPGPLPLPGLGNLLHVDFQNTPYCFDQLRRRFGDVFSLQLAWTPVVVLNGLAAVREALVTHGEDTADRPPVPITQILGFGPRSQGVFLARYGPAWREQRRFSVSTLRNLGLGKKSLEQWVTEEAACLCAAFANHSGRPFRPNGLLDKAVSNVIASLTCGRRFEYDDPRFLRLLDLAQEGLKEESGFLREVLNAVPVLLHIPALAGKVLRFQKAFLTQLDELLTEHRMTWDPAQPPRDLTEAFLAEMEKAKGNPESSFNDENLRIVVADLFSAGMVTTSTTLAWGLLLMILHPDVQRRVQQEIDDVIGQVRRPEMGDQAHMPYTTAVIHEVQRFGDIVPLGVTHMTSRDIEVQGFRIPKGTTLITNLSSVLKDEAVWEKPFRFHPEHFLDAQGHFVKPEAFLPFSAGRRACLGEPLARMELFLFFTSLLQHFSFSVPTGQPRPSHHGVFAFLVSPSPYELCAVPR
Procedure, shortened: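 Run blinded. […] Metabolite formation was monitored by LC-MS/MS. IC50 was calculated from the decrease in metabolite formation relative to vehicle control. Quinidine served as positive control inhibitor.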

8-Isoprostane (8-ISO) = assay: CeeTox lipid peroxidation measured as 8-isoprostane; settings: H4IIE cells, 8-ISO score
H4IIE cells [4] = assay: CeeTox membrane toxicity; settings: 24 hr, α-GST leakage
H4IIE cells [5] = assay: CeeTox cell mass; settings: 24 hr
H4IIE cells [6] = assay: CeeTox cellular ATP content; settings: 24 hr
CYP1A2 = target: T1, CYP1A2 (Homo sapiens, UniProt P05177); assay: Cloe Screen Cytochrome P450 Inhibition assay; assay type: in vitro ADME
T1 sequence (P05177 1-516): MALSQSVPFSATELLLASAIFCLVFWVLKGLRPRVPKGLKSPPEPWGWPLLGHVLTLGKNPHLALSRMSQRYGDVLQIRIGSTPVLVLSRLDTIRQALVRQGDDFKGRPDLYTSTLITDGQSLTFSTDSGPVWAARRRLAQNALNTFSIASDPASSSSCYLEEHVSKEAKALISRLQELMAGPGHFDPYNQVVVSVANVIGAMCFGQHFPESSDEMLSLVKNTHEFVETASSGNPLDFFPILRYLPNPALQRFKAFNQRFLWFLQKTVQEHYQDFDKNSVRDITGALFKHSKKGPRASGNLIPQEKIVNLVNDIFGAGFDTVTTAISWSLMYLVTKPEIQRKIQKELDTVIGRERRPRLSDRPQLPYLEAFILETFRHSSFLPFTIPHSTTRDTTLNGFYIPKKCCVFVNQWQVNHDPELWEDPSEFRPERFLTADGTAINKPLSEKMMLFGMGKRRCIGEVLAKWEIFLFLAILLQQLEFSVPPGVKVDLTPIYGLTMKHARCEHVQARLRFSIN

Caspase 3 = assay: CeeTox apoptosis; assay type: cell-based, rat; settings: H4IIE cells
MDR1-MDCK cells = assay: BBB penetration; assay type: in vitro ADME, canine; settings: classification from Papp A→B and efflux
Procedure, shortened: (§1)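 MDCK cells transfected with human MDR1 (P-gp) were grown to a confluent monolayer over 4 days. Test compound was added apically, and A→B transport was followed over 60 min; B→A transport was also measured. Compound on each side was quantified by GC/MS. Papp was calculated for both directions, and efflux ratio = Papp B→A/Papp A→B. High BBB potential: Papp A→B ≥3.0×10⁻⁶ cm/s and efflux <3.0.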

P-glycoprotein (MDR1) = assay: BBB penetration; assay type: in vitro ADME, canine; settings: dog, MDCK-MDR1
Procedure, shortened: as §1

mouse cortical neurons = assay: Cortical neuron glutamate excitotoxicity neuroprotection assay; assay type: cell-based; settings: tested at 0.1 μM
HT22 cells = assay: In vitro ischemia assay; assay type: cell-based; settings: Mus musculus, HT-22, read-out: HT22 EC50 (nM)
Procedure, shortened: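 Mouse HT22 hippocampal cells were grown in DMEM with 10 % FCS and seeded at 5×10^3 cells/well. Next day, medium was changed to DMEM with 7.5 % dialyzed FCS, and cells were exposed to 20 µM iodoacetic acid with or without varying test compound concentrations for 2 h. Medium was then replaced with compound-containing medium without IAA for 20 h. Viability was read by MTT (5 µg/ml, 4 h, 37 °C), solubilized in DMF/SDS pH 4.7, A570.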

CYP3A4, sequence (P08684 2-503): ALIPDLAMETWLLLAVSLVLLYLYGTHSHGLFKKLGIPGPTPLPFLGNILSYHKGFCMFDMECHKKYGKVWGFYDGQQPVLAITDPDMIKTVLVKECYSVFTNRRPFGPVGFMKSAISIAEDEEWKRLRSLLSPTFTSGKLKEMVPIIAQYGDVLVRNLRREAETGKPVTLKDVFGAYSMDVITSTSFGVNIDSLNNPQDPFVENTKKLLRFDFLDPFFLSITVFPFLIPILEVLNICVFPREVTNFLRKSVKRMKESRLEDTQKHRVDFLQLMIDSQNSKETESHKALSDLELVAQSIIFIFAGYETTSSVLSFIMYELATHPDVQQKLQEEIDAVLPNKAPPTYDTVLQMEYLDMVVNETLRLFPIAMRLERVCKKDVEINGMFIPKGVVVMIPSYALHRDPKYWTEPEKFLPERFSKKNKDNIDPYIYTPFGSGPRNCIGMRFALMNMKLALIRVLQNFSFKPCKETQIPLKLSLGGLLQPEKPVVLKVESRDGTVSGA

SMILES	MTT TC50 (H4IIE cells [2])	Total GSH TC50 [3]	TA98+S9 (S. typhimurium TA989)	TA98−S9 (S. typhimurium TA989)	% Control(Compound) (P-glycoprotein (PgP))	Membrane Lipid Peroxidation (8-Isoprostane (8-ISO))	MemTox TC50 (H4IIE cells [4])	Cell Mass TC50 (H4IIE cells [5])	ATP TC50 (H4IIE cells [6])	BBB Potential (MDR1-MDCK cells)	Papp A→B at 60 min (P-glycoprotein (MDR1))	efflux ratio at 60 min (P-glycoprotein (MDR1))	other results
O=c1c(O)c(-c2ccc(O)c(O)c2)oc2c1ccc1ccccc12 [CSMC-6, 3,3',4'-trihydroxy alpha-naphthoflavone]	71 µM	87 µM	Negative (Not mutagenic < 10 μM (NEGATIVE))	Negative (Not mutagenic < 10 μM (NEGATIVE))	68.3 % Control	0	282 µM	80 µM	81 µM	–	–	–	minimum TC50 (H4IIE cells [1]; lowest of the CeeTox endpoints): 71 µM; TC50 for all general toxicity measures (range over endpoints) (H4IIE cells [1]; range across CeeTox endpoints): 71 to 282 µM; IC50 (CYP3A4; read-out: CYP3A4 IC50, human liver microsomes, substrate head: Mephenytoin): > 10 µM; IC50 (CYP2C19; read-out: CYP2C19 IC50, human liver microsomes, substrate head: Midazolam): > 10 µM; IC50 (CYP2C9; read-out: CYP2C9 IC50, human liver microsomes, substrate Tolbutamide): > 10 µM; IC50 (CYP2D6; read-out: CYP2D6 IC50, human liver microsomes, substrate DextroM): > 10 µM
CCCc1ccc2oc(-c3ccc(O)c(O)c3)c(O)c(=O)c2c1 [CSMC-13, 6-propyl-3,3',4'-trihydroxy flavone]	83 µM	252 µM	Negative (Not mutagenic < 10 μM (NEGATIVE))	Negative (Not mutagenic < 10 μM (NEGATIVE))	87.9 % Control	2 (2 = Concentration related increase with maximum values ≥ 15 pg/mL)	>300 µM	78 µM	58 µM	low	0.1 ×10⁻⁶ cm/s	1	IC50 (CYP1A2): > 25 µM; IC50 (CYP3A4): > 10 µM; IC50 (CYP2C19): > 10 µM; Caspase 3 Activity (Index/Dose): dose (Caspase 3; dose at which the index was seen): 100; Caspase 3 Activity (Index/Dose): index (Caspase 3; index of RFU): 1 (0–200 = 1); IC50 (CYP2C9): > 10 µM; IC50 (CYP2D6): > 10 µM
O=c1c(O)c(-c2ccc(O)c(O)c2)oc2cc(O)ccc12 [Fisetin, 3,3',4',7-tetrahydroxyflavone, reference compound]	–	–	–	–	–	–	–	–	–	low	2.96 ×10⁻⁶ cm/s	0.7	Neuroprotection of mouse cortical neurons against glutamate (mouse cortical neurons): did not confer neuroprotection; EC50 (HT22 cells): 4000 nM
